3 compounds from ChEMBL document CHEMBL5360615, “Pharmacological and Physicochemical Properties Optimization for Dual-Target Dopamine D3 (D3R) and μ-Opioid (MOR) Receptor Ligands as Potentially Safer Analgesics” (J Med Chem, 2023) can be followed below.

Activity calls are given as the source filed them. The rule behind the calls is not given here.

The target in test [1] is Mu-type opioid receptor (Homo sapiens, UniProt P35372). In words: Displacement of [3H]-DAMGO from human MOR receptor expressed in HEK293T cell membrane assessed as inhibition constant incubated for 60 mins by MicroBeta scintillation counting method. Type of test: cell membranes. The method in brief:
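HEK293 cells stably expressing human MOR, grown in DMEM with 10% FBS and hygromycin B; membranes prepared from confluent cells. Binding buffer 50 mM Tris, 5 mM MgCl2, pH 7.4. Nonspecific binding with 10 μM naloxone. 60 min at RT, then GF/C filtration.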
In general terms: Displacement assays read how much labelled ligand stays bound in the presence of the test substance.

For test [2], the target named is D(2) dopamine receptor (Homo sapiens, UniProt P14416). Description: Displacement of [3H]N-methylspiperone from human D2L receptor expressed in HEK293T cell membrane assessed as inhibition constant incubated for 60 mins by MicroBeta scintillation counting method. Type of test: cell membranes.
Chain of D(2) dopamine receptor (P14416 whole entry): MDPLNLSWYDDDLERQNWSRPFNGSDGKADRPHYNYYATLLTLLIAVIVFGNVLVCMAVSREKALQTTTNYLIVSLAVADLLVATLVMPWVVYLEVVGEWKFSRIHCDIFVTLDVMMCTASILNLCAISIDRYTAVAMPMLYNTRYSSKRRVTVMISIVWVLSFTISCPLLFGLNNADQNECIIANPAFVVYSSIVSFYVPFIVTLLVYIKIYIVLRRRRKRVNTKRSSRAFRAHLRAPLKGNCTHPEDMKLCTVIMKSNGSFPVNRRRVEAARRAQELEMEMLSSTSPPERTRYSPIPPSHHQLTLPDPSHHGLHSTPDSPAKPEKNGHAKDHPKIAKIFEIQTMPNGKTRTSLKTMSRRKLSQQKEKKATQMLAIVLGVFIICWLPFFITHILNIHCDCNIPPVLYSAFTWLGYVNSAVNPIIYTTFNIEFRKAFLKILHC
Test [3] concerns the target T1, D(3) dopamine receptor (Homo sapiens, UniProt P35462). In words: Displacement of [3H]N-methylspiperone from human D3R receptor expressed in HEK293T cell membrane assessed as inhibition constant incubated for 60 mins by MicroBeta scintillation counting method. Type of test: cell membranes.
Test [4] concerns the target Mu-type opioid receptor (Mus musculus) (UniProt P42866). Description: (§1) Partial agonist activity at Rluc8 fused mouse MOR transfected in HEK293T cells assessed as Nb33 recruitment using coelenterazine as substrate incubated for 40 mins by BRET assay. It is filed as functional, cell-based. The method in brief: (§2)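 HEK293T cells transiently transfected with BRET sensors (DNA:PEI 1:6), plated into poly-D-lysine plates and assayed 48 h post-transfection. Cells washed and held in D-PBS 30 min at 37 °C. Coelenterazine h 5 μM final; ligands 10 μM to 0.01 nM. At least three independent experiments in duplicate.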

For test [5] the target is unchanged. In words: Partial agonist activity at Rluc8 fused mouse MOR transfected in HEK293T cells assessed as Nb33 recruitment at 10 uM using coelenterazine as substrate incubated for 40 mins by BRET assay relative to control. Type of test: functional, cell-based. The method in brief:
as §2

Test [6] has the same target. In words: (§3) Partial agonist activity at SNAP-tagged mouse MOR transfected in HEK293T cells coexpressing wild type Galpha-i2, venus-tagged Gbeta-1 (156 to 239 residues), venus-tagged Ggamma2 (1 to 155 residues) and Rluc8 fused masGRK3ct assessed as Galpha-i2 activation using coelenterazine as substrate incubated for 40 mins by BRET based GPA assay. It is filed as functional, cell-based. The method in brief: as §2
On the technique in general: BRET reads energy transfer from a luciferase to a nearby fluorophore.

For test [7] the target is unchanged. In words: Partial agonist activity at SNAP-tagged mouse MOR transfected in HEK293T cells coexpressing wild type Galpha-i2, venus-tagged Gbeta-1 (156 to 239 residues), venus-tagged Ggamma2 (1 to 155 residues) and Rluc8 fused masGRK3ct assessed as Galpha-i2 activation at 10 uM using coelenterazine as substrate incubated for 40 mins by BRET based GPA assay relative to control. It is filed as functional, cell-based. The method in brief:
as §2

Test [8] shares this target. Description: (§4) Partial agonist activity at Rluc8 fused mouse MOR transfected in HEK293T cells coexpressing wild type GRK2 assessed as arrestin-3 recruitment using coelenterazine as substrate incubated for 40 mins by BRET assay. It is filed as functional, cell-based. The method in brief:
as §2
Background: Recruitment of arrestin is a read-out of receptor activation apart from second messengers.

Test [9] has the same target. Description: Partial agonist activity at Rluc8 fused mouse MOR transfected in HEK293T cells coexpressing wild type GRK2 assessed as arrestin-3 recruitment at 10 uM using coelenterazine as substrate incubated for 40 mins by BRET assay relative to control. Type of test: functional, cell-based. The method in brief:
(§5)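 HEK293T cells transiently transfected with BRET sensors (DNA:PEI 1:6), plated into poly-D-lysine plates and assayed 48 h post-transfection. Cells washed and held in D-PBS 30 min at 37 °C. Coelenterazine h 5 μM final; ligands 10 μM to 0.01 nM. […] At least three independent experiments in duplicate.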

Test [10] has as its target T1, D(3) dopamine receptor. In words: Antagonist activity at SNAP-tagged human D3R receptor transfected in HEK293T cells coexpressing wild type Galpha-oA, venus-tagged Gbeta-1 (156 to 239 residues), venus-tagged Ggamma2 (1 to 155 residues) and Rluc8 fused masGRK3ct assessed as Galpha-oA activation using coelenterazine as substrate incubated for 40 mins in presence of quinpirole by BRET based GPA assay. It is filed as functional, cell-based.

Test [11] has as its target T2, Mu-type opioid receptor (Mus musculus, UniProt P42866). Description: Agonist activity at Rluc8 fused mouse MOR transfected in HEK293T cells assessed as Nb33 recruitment using coelenterazine as substrate incubated for 40 mins by BRET assay. Type of test: functional, cell-based. The method in brief:
as §2

Test [12] concerns the target Mu-type opioid receptor (Mus musculus) (UniProt P42866). Description: Agonist activity at Rluc8 fused mouse MOR transfected in HEK293T cells assessed as Nb33 recruitment at 10 uM using coelenterazine as substrate incubated for 40 mins by BRET assay relative to control. It is filed as functional, cell-based. The method in brief:
as §5

Test [13] addresses T2, Mu-type opioid receptor. Description: Agonist activity at SNAP-tagged mouse MOR transfected in HEK293T cells coexpressing wild type Galpha-i2, venus-tagged Gbeta-1 (156 to 239 residues), venus-tagged Ggamma2 (1 to 155 residues) and Rluc8 fused masGRK3ct assessed as Galpha-i2 activation using coelenterazine as substrate incubated for 40 mins by BRET based GPA assay. It is filed as functional, cell-based. The method in brief:
as §2

Test [14] concerns the target Mu-type opioid receptor (Mus musculus) (UniProt P42866). In words: Agonist activity at SNAP-tagged mouse MOR transfected in HEK293T cells coexpressing wild type Galpha-i2, venus-tagged Gbeta-1 (156 to 239 residues), venus-tagged Ggamma2 (1 to 155 residues) and Rluc8 fused masGRK3ct assessed as Galpha-i2 activation at 10 uM using coelenterazine as substrate incubated for 40 mins by BRET based GPA assay relative to control. Type of test: functional, cell-based. The following applies: filed as agonist. The method in brief:
as §5

Test [15] has as its target T2, Mu-type opioid receptor. In words: Agonist activity at Rluc8 fused mouse MOR transfected in HEK293T cells coexpressing wild type GRK2 assessed as arrestin-3 recruitment using coelenterazine as substrate incubated for 40 mins by BRET assay. It is filed as functional, cell-based. The method in brief: as §2
Test [16] deals with Mu-type opioid receptor (Mus musculus) (UniProt P42866). Description: Agonist activity at Rluc8 fused mouse MOR transfected in HEK293T cells coexpressing wild type GRK2 assessed as arrestin-3 recruitment at 10 uM using coelenterazine as substrate incubated for 40 mins by BRET assay relative to control. It is filed as functional, cell-based. The settings on record: filed as agonist. The method in brief: as §5
Chain of Mu-type opioid receptor (Mus musculus) (P42866 whole entry, the tested form may be a part): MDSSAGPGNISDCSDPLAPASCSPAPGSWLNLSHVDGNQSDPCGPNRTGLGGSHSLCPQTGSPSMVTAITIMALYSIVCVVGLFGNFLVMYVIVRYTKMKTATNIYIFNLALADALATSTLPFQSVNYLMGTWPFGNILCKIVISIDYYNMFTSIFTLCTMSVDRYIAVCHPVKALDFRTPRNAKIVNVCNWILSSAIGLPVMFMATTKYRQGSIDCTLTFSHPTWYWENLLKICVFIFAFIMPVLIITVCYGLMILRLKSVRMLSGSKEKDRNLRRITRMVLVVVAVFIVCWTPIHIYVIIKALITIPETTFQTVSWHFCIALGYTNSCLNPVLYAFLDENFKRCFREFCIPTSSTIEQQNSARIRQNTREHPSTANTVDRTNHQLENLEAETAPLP

Test [17] deals with T2, Mu-type opioid receptor. The test is described as §1. It is filed as functional, cell-based. The method in brief:
as §2

The target of test [18] is T2, Mu-type opioid receptor. The description is as §3. Type of test: functional, cell-based. The method in brief:
as §2

In test [19] the target is T2, Mu-type opioid receptor. The test is described as §4. Type of test: functional, cell-based. The method in brief: as §2
Test [20] has as its target T1, D(3) dopamine receptor. In words: Partial agonist activity at SNAP-tagged human D3R receptor transfected in HEK293T cells coexpressing wild type Galpha-oA, venus-tagged Gbeta-1 (156 to 239 residues), venus-tagged Ggamma2 (1 to 155 residues) and Rluc8 fused masGRK3ct assessed as Galpha-oA activation using coelenterazine as substrate incubated for 40 mins by BRET based GPA assay. Type of test: functional, cell-based.

T1 sequence (P35462 whole entry, the tested form may be a part): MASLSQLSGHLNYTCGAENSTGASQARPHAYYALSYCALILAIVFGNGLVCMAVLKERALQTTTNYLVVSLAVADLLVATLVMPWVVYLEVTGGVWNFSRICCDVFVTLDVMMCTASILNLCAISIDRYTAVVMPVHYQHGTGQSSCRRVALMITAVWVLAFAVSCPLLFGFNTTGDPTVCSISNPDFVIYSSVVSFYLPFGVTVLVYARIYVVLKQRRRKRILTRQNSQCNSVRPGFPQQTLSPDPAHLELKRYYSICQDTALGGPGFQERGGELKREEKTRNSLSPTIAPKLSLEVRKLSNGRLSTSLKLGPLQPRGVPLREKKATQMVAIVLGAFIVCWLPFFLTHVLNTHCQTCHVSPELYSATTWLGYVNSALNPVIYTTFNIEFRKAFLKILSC
T2 sequence (P42866 whole entry, the tested form may be a part): as the sequence (P42866 whole entry, the tested form may be a part) above
Chain of Mu-type opioid receptor (Homo sapiens, UniProt P35372) (P35372 whole entry): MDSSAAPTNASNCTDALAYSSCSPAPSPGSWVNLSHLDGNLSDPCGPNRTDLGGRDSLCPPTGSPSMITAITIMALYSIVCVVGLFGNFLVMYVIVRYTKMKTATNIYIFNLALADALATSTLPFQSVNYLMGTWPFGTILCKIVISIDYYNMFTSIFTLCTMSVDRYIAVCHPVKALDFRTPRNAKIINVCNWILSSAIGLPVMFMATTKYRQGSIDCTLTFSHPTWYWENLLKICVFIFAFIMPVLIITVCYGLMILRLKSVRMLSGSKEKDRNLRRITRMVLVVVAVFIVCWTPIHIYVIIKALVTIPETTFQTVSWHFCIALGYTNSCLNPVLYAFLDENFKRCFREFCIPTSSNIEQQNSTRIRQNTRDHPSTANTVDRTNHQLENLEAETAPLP

As for `CN(C)C(=O)C(CCN1C[C@H](F)C[C@H]1C(=O)NCCCCN1CCN(c2nsc3ccccc23)CC1)(c1ccccc1)c1ccccc1`, the inhibitory constant (Ki) was determined as 146 nM in test [1], 322 nM in [2] and 53 nM in [3]. Besides, the outcome in test [4], in test [6], in test [7], in [8] and in [9] was inactive. Moreover, in test [5], the Emax result was “inactive”. The EC50 in test [10] came to 90.9 nM. Also, in test [10], the IC50 is 91.2 nM.
As for `Clc1ccc([C@@H]2C[C@H]2NCCC2(c3ccccn3)CCOC3(CCCC3)C2)cc1` (relative stereo), the inhibitory constant (Ki) in test [1] worked out at 85.2 nM; in test [2] it was 5520 nM; in [3] it was 361 nM. The EC50 was 406 nM in test [11]; 73.4 nM in test [13] (read-out: EC50); 72.4 nM in test [13] (read-out: pEC50 (converted)); 261 nM in test [15]; 271 nM in test [10]. Moreover, the Emax was 24.9% in test [12], 97.6% in test [14] and 51.3% in test [16]. Also, the half-inhibitory concentration (IC50) in test [10] is 269 nM.
For `CN(C)C(=O)C(CCN1CCC(CCN2CCN(c3cccc(Cl)c3Cl)CC2)C1)(c1ccccc1)c1ccccc1` (stereo not drawn), the inhibition constant Ki in [1] came out at 23.5 nM; in [2], 117 nM; in test [3] it was 20.2 nM. For the same compound, the EC50 in test [17] was 658 nM; in test [18], 158 nM; in [19], 470 nM; in test [20], 41.7 nM. Moreover, the figures for the maximal effect (Emax) in test [5], in test [7] (filed as partial agonist) and in test [9] were 14.6%, 85.4% and 10.5%, respectively.

The Ki is the dissociation constant of the complex between target and ligand, obtained from inhibition or displacement. What is called Emax is the size of the effect at its maximum, as opposed to the concentration needed. As a reminder, the IC50 is the concentration that inhibits the measured activity by half.
